This is an account of results in PubChem BioAssay.

What is called viability is a read-out of living cells in per cent, often relative to untreated cells. Usually inhibition stands for the drop in the measured response relative to a control, in per cent.

Test [1] in a line: Her2 expression decrease, cell viability multiplex – SKBR3 breast tumor cells, AlphaScreen, ATP viability, primary screen (AID 461;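 active = Her2 level under about 52% in both replicate screens, with viability over 70% of control, limit read from the data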;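 for Her2 level: lower value means less Her2 protein in the cells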;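 for viability: percent of carrier control wells set as 100% viability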). As to conditions: SKBR3 Her2 protein level, 18-24 h, measured here: SKBR3 viability, ATP luminescence, at 10 µM. Background: Bead proximity is the source of the signal in Alpha formats.
Test [2] has as its target Receptor tyrosine-protein kinase erbB-2 (Homo sapiens) (UniProt P04626). The test is described as above. As to conditions: 18-24 h, at 10 µM, stronger effect = lower value.
The nature of test [3]: reduced viability of SK-BR-3 breast cancer cells – cell-based, 24 h, human, pilot screen (AID 572;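 active = viability at or below 10% of carrier control in both of two separate runs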;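 note: compound exposure lasted between 18 and 24 h rather than exactly 24 h; 100% = carrier-treated control wells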). As to conditions: SK-BR-3 viability, CellTiter-Glo luminescence, at 10 µM, stronger effect = lower value.
A short description of test [4]: HUVEC growth inhibition – cell-based, human, primary screen (AID 575;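 active = viability at or below 30% in both replicate assays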;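 note: 100% = median of untreated cell wells with 0.1% DMSO on each plate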). As to conditions: HUVEC proliferation, CellTiter-Glo luminescence, 72 h; at 10 µM; stronger effect = lower value. The method, boiled down:
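material = primary HUVEC, no more than 12 passages | input = 1250 cells per well | controls = vehicle and MePR control wells | measured by = CTG luminescence | times = 72 h compound incubation | format = collagen-coated 384-well format | read-out = % viability vs DMSO wells | doses = single 10 µM dose, 0.1% DMSO, from 5x medium stock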
In general terms: Cellular ATP, detected with luciferase, serves as a proxy for viable cell number.

Test [5] is described as follows: H69AR cell proliferation blockers – human, duplicate replicates, primary screen (AID 580;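 active = viability at or under a set limit in both replicates, limit being median viability minus 3 SD, cut at about 48% in these data, passing the limit was not always enough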;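 note: 100% = mean luminescence of untreated wells and 0% = no signal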). Particulars: H69AR lung tumor cells viability, ATP luminescence, 72 h; at 10 µM; stronger effect = lower value.
A short description of test [6]: MRP1 drug-resistance reversers in H69AR cells – cell-based, doxorubicin co-treatment, pilot screen (AID 601). As to conditions: CellTiter-Glo, 72 h, at 10 µM; for differential viability (reversal): stronger effect = higher value.
Test [7] is described as follows: yeast transport mutant growth inhibition pilot in 384-well plates, post-Golgi transport modulator project (AID 636; in the data active = inhibition above about 31%). As to conditions: absorbance 615 nm, about 18 h, stronger effect = higher value.
Test [8] in a line: growth suppression of yeast trafficking mutant, preliminary HTS, modulators of trafficking downstream of Golgi apparatus project, 1536-format plate, OD 615 nm (AID 637; in the data active = inhibition above about 30%). As to conditions: yeast transport mutant growth, absorbance 615 nm, 18 h; stronger effect = higher value.
Setting [9] is: H69AR cells + 2 uM doxorubicin, measured here: viability with 2 uM doxorubicin, stronger effect = lower value.
Setting [10] is: H69AR cells, compound alone cytotoxicity.

The source made the active and inactive calls.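 Rule for the calls, unless noted: active = viability loss from added drug above about 55%, and viability with drug at most 40%, in both replicates (limit read from the data, passing the limit was not always enough); inconclusive = both conditions met in only one replicate; inactive = neither replicate meets both conditions.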

Receptor tyrosine-protein kinase erbB-2 (Homo sapiens), sequence (P04626 whole entry, looked up): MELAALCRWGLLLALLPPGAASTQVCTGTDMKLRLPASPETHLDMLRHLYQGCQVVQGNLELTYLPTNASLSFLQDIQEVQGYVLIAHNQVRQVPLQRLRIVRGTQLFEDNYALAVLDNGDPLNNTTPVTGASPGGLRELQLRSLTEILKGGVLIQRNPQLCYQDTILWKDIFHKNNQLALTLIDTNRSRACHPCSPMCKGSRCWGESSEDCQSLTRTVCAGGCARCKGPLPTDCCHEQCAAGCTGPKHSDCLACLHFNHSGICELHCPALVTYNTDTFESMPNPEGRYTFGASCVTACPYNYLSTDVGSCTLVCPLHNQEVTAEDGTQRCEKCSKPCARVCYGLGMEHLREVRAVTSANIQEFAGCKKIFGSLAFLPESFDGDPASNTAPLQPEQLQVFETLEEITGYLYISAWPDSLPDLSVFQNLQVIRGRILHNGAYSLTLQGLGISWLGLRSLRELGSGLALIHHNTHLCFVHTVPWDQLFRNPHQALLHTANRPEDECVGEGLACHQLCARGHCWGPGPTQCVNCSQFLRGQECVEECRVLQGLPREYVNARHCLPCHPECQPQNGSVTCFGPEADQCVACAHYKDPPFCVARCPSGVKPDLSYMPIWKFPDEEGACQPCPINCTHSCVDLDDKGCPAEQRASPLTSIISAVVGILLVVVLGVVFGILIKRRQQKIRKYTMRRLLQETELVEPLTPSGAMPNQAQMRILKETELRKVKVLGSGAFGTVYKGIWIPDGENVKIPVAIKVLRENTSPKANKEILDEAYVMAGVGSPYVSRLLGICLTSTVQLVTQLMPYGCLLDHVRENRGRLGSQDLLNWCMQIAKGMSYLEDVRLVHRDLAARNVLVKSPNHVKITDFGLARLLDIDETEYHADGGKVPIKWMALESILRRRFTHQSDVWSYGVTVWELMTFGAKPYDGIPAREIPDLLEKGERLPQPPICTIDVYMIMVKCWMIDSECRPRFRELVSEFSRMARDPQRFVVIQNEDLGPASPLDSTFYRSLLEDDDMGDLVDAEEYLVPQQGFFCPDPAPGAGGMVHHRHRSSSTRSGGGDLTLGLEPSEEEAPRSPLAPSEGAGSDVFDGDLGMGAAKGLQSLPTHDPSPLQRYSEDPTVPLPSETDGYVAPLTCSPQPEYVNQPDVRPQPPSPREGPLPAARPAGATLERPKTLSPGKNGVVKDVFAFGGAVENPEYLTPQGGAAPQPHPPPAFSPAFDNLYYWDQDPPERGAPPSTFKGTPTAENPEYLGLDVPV

With `CCOc1ccc(S(=O)(=O)NCC2CCCO2)c2cccnc12` (stereo not given), the viability in test [1] was 99%; in test [3], 99% (inactive); in test [4], 93.8% (inactive); in test [5], 93.6% (inactive); in test [6] (setting [9]), 87.1%; in test [6] (setting [10]), 93.6%. For the same compound, in test [2], the Her2 level was 99.5% (inactive). Further, the differential viability (reversal) in test [6] (H69AR cells + 2 uM doxorubicin) is 6.55% (inactive). In addition, the results for the inhibition in test [7] and in test [8] were 0.13% (inactive) and 5.08% (inactive), respectively.
Consider `NC1=NC(c2ccc(Br)cc2)n2c(nc3ccccc32)N1` (stereo not given), for which the viability is 90% in test [1]; 90% (inactive) in test [3]; 75.5% (inactive) in test [4]; 81.4% (inactive) in test [5]; 76.6% in test [6] (setting [9]); 81.4% in test [6] (setting [10]). The Her2 level in test [2] was 82% (inactive). The differential viability (reversal) in test [6] (H69AR cells + 2 uM doxorubicin) is 4.81% (inactive). In addition, the inhibition is -5.13% (inactive) in test [7] and -6% (inactive) in test [8].
On to `COc1ccc(-c2noc(-c3ccccc3C(=O)Nc3cccnc3)n2)cc1OC`, for which the viability in test [1] is 89.5%; in test [3], 89.5% (inactive); in test [4] it was 80.6% (inactive); in test [5], 90.4% (inactive); in test [6] (setting [9]), 75.7%; in test [6] (setting [10]), 90.4%. Moreover, in test [2], the Her2 level was 83% (inactive). For the same compound, the differential viability (reversal) in test [6] (H69AR cells + 2 uM doxorubicin) is 14.8% (inactive). In addition, the results for the inhibition in test [7] and in test [8] were -3.6% (inactive) and -2.38% (inactive), respectively.
`Cn1c(=O)c2c(ncn2CC(O)CNc2ccc(Cl)cc2)n(C)c1=O` (stereo not given): the viability in test [1] was 91%; in test [3], 91% (inactive); in test [4], 79.6% (inactive); in test [5], 89.9% (inactive); in test [6] (setting [9]), 89.5%; in test [6] (setting [10]) it was 89.9%. Moreover, in test [2], the Her2 level is 103% (inactive). In test [6] (H69AR cells + 2 uM doxorubicin), the differential viability (reversal) was 0.365% (inactive). In addition, the inhibition was -0.53% (inactive) in test [7] and -5.71% (inactive) in test [8].
Take `CCCCn1c(SCC(=O)Nc2ccc(OC)cc2)nc2ccc(N3CCOCC3)cc2c1=O`: the viability in test [1] was 94.5%; in test [3], 94.5% (inactive); in test [4], 72.4% (inactive); in test [5] it was 89.6% (inactive); in test [6] (setting [9]), 89%; in test [6] (setting [10]) it was 89.6%. The Her2 level in test [2] is 86% (inactive). Further, the differential viability (reversal) in test [6] (H69AR cells + 2 uM doxorubicin) was 0.605% (inactive). Also, the inhibition in test [7] is -2.8% (inactive); in test [8] it was 0.16% (inactive).
Turning to `CCC(C)N=C1SCC(C)(/C=N/O)S1` (stereo not given), the viability in test [1] was 97%; in test [3] it was 97% (inactive); in test [4], 116% (inactive); in test [5], 104% (inactive); in test [6] (setting [9]), 95.8%; in test [6] (setting [10]) it was 104%. The Her2 level in test [2] is 88.5% (inactive). For the same compound, the differential viability (reversal) in test [6] (H69AR cells + 2 uM doxorubicin) was 7.86% (inactive). Moreover, the inhibition in test [7] was -2.37% (inactive); in test [8] it was -0.98% (inactive).
`COc1ccc2c(c1)C(C)=CC(C)(C)N2C(=O)CSc1nnc(-c2ccc(C)cc2)o1`: the viability in test [1] is 98.5%; in test [3], 98.5% (inactive); in test [4], 53.2% (inactive); in test [5], 93.9% (inactive); in test [6] (setting [9]), 91.8%; in test [6] (setting [10]), 93.9%. For the same compound, the Her2 level in test [2] is 99% (inactive). Moreover, in test [6] (H69AR cells + 2 uM doxorubicin), the differential viability (reversal) is 2.13% (inactive). In addition, the inhibition in test [7] was 31% (active); in test [8], -1% (inactive).
Take `O=C(NCC1CCCO1)C1c2ccccc2C(=O)N1C1CCCCCC1` (stereo not given): the viability in test [1] was 105%; in test [3] it was 105% (inactive); in test [4] it was 88.9% (inactive); in test [5], 104% (inactive); in test [6] (setting [9]) it was 97.6%; in test [6] (setting [10]), 104%. Further, the Her2 level in test [2] is 89% (inactive). Also, the differential viability (reversal) in test [6] (H69AR cells + 2 uM doxorubicin) was 6.58% (inactive). Further, the inhibition is -2.6% (inactive) in test [7] and 1.43% (inactive) in test [8].
On to `COc1ccccc1CC1(C)NC(=O)N(CC(=O)Nc2cc(C)on2)C1=O` (stereo not given), for which the viability in test [1] was 106%; in test [3], 106% (inactive); in test [4], 106% (inactive); in test [5], 92.7% (inactive); in test [6] (setting [9]) it was 83.6%; in test [6] (setting [10]) it was 92.7%. For the same compound, the Her2 level in test [2] was 86% (inactive). The differential viability (reversal) in test [6] (H69AR cells + 2 uM doxorubicin) is 9.12% (inactive). Moreover, the inhibition in test [7] was -5.81% (inactive); in test [8], 4.13% (inactive).
With `COc1ccc(C2C(=O)N(C3CCCCC3)CC(=O)N2Cc2ccco2)cc1` (stereo not given), the viability was 110% in test [1]; 110% (inactive) in test [3]; 95.9% (inactive) in test [4]; 97.7% (inactive) in test [5]; 79.5% in test [6] (setting [9]); 97.7% in test [6] (setting [10]). In addition, in test [2], the Her2 level is 91.5% (inactive). Moreover, in test [6] (H69AR cells + 2 uM doxorubicin), the differential viability (reversal) is 18.2% (inactive). Besides, the inhibition in test [7] is -6.67% (inactive); in test [8], 1.45% (inactive).
For the compound `c1ccc(Nc2ccccc2Nc2ccccn2)nc1`, the viability in test [1] is 138%; in test [3], 138% (inactive); in test [4], 95.8% (inactive); in test [5], 91.7% (inactive); in test [6] (setting [9]) it was 99.2%; in test [6] (setting [10]), 91.7%. For the same compound, the Her2 level in test [2] was 108% (inactive). Further, the differential viability (reversal) in test [6] (H69AR cells + 2 uM doxorubicin) is -7.51% (inactive). In addition, the inhibition in test [7] was -3.33% (inactive); in test [8], 5.08% (inactive).
Consider `COC(=O)c1cn(C(=O)OC)c2ccccc12`, for which the viability in test [1] is 96.5%; in test [3] it was 96.5% (inactive); in test [4], 85.1% (inactive); in test [5], 87.7% (inactive); in test [6] (setting [9]), 88.3%; in test [6] (setting [10]) it was 87.7%. In test [2], the Her2 level is 102% (inactive). Besides, the differential viability (reversal) in test [6] (H69AR cells + 2 uM doxorubicin) was -0.61% (inactive). The inhibition was -4.87% (inactive) in test [7] and 4.1% (inactive) in test [8].
For the compound `CCC(=O)Nc1ccc(Cl)c(NC(=O)C(C)C)c1`, the viability in test [1] is 97%; in test [3] it was 97% (inactive); in test [4], 87.9% (inactive); in test [5], 111% (inactive); in test [6] (setting [9]) it was 103%; in test [6] (setting [10]) it was 111%. Also, the Her2 level in test [2] is 80% (inactive). In addition, in test [6] (H69AR cells + 2 uM doxorubicin), the differential viability (reversal) was 7.54% (inactive). Besides, the inhibition in test [7] was -7.97% (inactive); in test [8], 6.07% (inactive).
For `Cc1cccc2c1N(CC(=O)OC(C)C)C(=O)C2=O`, the viability is 76.5% in test [1]; 76.5% (inactive) in test [3]; 95% (inactive) in test [4]; 75.2% (inactive) in test [5]; 78.5% in test [6] (setting [9]); 75.2% in test [6] (setting [10]). Also, the Her2 level in test [2] was 103% (inactive). Moreover, the differential viability (reversal) in test [6] (H69AR cells + 2 uM doxorubicin) was -3.31% (inactive). Besides, the inhibition was 1.67% (inactive) in test [7] and 6.67% (inactive) in test [8].
